Data taken from publication PMC5481844 (Biomedical chromatography : BMC, 2015).
Like-named read-outs stand apart in the source and are kept apart here.

Assays:
[1] = acid hydrolysis also observed; ref Stariat et al., 2009; cited from earlier work
[2] = stability in different solvents; format: physicochemical
Method in brief: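 Remaining amount was quantified by LC-MS/MS: C18 gradient with 0.1% formic acid, positive ESI, SRM m/z 235.2/178.0, 2-amino-6-bromobenzothiazole internal standard.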

stability in plasma = format: in vitro ADME, human; conditions: for Measured concentration: n = 3
Method in brief: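 Human plasma was spiked at 100 and 500 ng/mL and kept at room temperature or on ice for up to 24 h; percent remaining was taken versus freshly prepared samples. For quantitation, 50 µL plasma plus internal standard and EDTA underwent acetonitrile precipitation and centrifugation, then LC-MS/MS in SRM mode. Calibration spanned 3.9–500 ng/mL, fitted with 1/concentration weighting.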

human plasma proteins [3] = test: plasma binding by ultrafiltration; format: in vitro ADME
Method in brief: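 Pooled human plasma was spiked with test compound in DMSO to a final 500 ng/mL; preliminary runs also used 31.25 and 3.9 ng/mL. After 1 h at 37 °C, plasma was ultrafiltered (30 kDa cutoff, 20 min, 13,000 g). Total plasma and ultrafiltrate levels were measured by LC-MS/MS. %bound = 100×(Ctotal−Cfree)/Ctotal, corrected for membrane adsorption via recovery from water. n = 3.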

human plasma proteins [4] = test: plasma binding by ultracentrifugation; format: in vitro ADME; conditions: 500 ng/mL, n = 3
Method in brief: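 Pooled human plasma was spiked with test compound in DMSO (final 500 ng/mL) and incubated 1 h at 37 °C. It was then spun at 50,000 rpm in a fixed-angle rotor for 10 h at 20 °C. The supernatant gave free and whole plasma gave total concentration, both by LC-MS/MS. %bound = 100×(Ctotal−Cfree)/Ctotal. n = 3.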

human serum albumin = human serum albumin (Homo sapiens, UniProt P02768); test: binding to human serum albumin solution by ultrafiltration; format: in vitro ADME; conditions: human serum albumin (4%) in PBS, 500 ng/mL, n = 3
Method in brief: (§1)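 Test compound was spiked to a final 500 ng/mL into 4% human serum albumin or 0.1% human α1-acid glycoprotein in PBS. Samples were incubated 1 h at 37 °C, then ultrafiltered through a 30 kDa cutoff device for 20 min at 13,000 g. Total and filtrate concentrations were measured by LC-MS/MS. %bound = 100×(Ctotal−Cfree)/Ctotal, with the filtrate corrected for membrane adsorption using recovery from water. n = 3.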

[5] = tested on: human α1-acid glycoprotein; test: binding to human α1-acid glycoprotein solution by ultrafiltration; format: in vitro ADME; conditions: human α1-acid glycoprotein (0.1%) in PBS, 500 ng/mL, n = 3
Method in brief: as §1

[6] = human plasma, long term (30 days at −80 °C), nominal 3.9 ng/mL
[7] = human plasma, long term (30 days at −80 °C), nominal 31.3 ng/mL
[8] = human plasma, long term (30 days at −80 °C), nominal 500.0 ng/mL
[9] = human plasma, short-term (2 h on ice), nominal 31.3 ng/mL
[10] = human plasma, short-term (2 h on ice), nominal 500.0 ng/mL
[11] = human plasma, three freeze–thaw cycles, nominal 3.9 ng/mL
[12] = human plasma, three freeze–thaw cycles, nominal 500.0 ng/mL
[13] = processed human plasma samples, autosampler for 24 h, nominal 3.9 ng/mL
[14] = processed human plasma samples, autosampler for 24 h, nominal 31.3 ng/mL
[15] = processed human plasma samples, autosampler for 24 h, nominal 500.0 ng/mL

Sequence of human serum albumin (P02768 25-609): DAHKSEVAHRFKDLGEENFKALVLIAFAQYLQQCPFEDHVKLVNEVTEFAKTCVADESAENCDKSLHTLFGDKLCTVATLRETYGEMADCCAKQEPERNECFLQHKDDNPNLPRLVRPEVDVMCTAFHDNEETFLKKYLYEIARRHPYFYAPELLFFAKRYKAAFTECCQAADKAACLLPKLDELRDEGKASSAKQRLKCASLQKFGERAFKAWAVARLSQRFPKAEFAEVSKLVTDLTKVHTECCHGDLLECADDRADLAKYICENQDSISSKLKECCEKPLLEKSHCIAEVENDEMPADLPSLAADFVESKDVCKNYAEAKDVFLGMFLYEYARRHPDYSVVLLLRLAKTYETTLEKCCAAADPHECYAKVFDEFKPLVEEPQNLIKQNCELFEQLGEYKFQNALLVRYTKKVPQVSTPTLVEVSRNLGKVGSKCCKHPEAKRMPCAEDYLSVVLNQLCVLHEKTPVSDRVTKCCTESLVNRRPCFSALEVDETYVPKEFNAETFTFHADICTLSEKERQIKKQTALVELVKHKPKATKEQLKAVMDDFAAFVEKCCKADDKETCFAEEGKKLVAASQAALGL

In the case of `CN(C)C(=S)NN=C(c1ccccn1)c1ccccn1` [Dp44mT, di-2-pyridylketone-4,4-dimethyl-3-thiosemicarbazone], the “stability in acidic buffer” value [1] is given as “also observed”.
With `CC(=NNC(=S)N1CCC1)c1ccccn1` [ZMC1, azetidinecarbothioic acid, [1-(2-pyridinyl)ethylidene] hydrazide] the “stability in acidic buffer” value ([2]; 0.1 M HCl, 500 ng/mL, hydrolysis of thiosemicarbazone bond) was “quickly degraded”, the “stability in PBS” value ([2]; PBS pH 7.2, 500 ng/mL, 24 h at 4 °C, 37 °C and room temperature) was “stable without degradation” and the “stability in solvent acetonitrile” value ([2]; acetonitrile–water 80:20 v/v, 500 ng/mL, 24 h at 4 °C, 37 °C and room temperature) was “stable without degradation”. For the same compound, the “stability in neutral buffer” value ([2]; preliminary stability studies) was “good stability”, the degraded in plasma (stability in plasma; 100 ng/mL, room temperature, over 24 h, vs freshly prepared samples) was > 40% and the stability in plasma (stability in plasma; 500 ng/mL, room temperature, up to 24 h) was “stable”. The Bias (stability in plasma; [6]) was −0.01%, the Measured concentration (stability in plasma; [6]) was 3.9 ng/mL and the Bias (stability in plasma; [7]) was −2.9%. For the same compound, the Measured concentration (stability in plasma; [7]) was 30.3 ng/mL, the Bias (stability in plasma; [8]) was 3.2% and the Measured concentration (stability in plasma; [8]) was 516.4 ng/mL. It also gave a Bias (stability in plasma; human plasma, short-term (2 h on ice), nominal 3.9 ng/mL) of −0.4%, a Bias (stability in plasma; [9]) of −7.0% and a Measured concentration (stability in plasma; [9]) of 29.0 ng/mL. The Bias (stability in plasma; [10]) was −1.3%, the Measured concentration (stability in plasma; [10]) was 493.9 ng/mL and the Bias (stability in plasma; [11]) was 4.8%. It also gave a Measured concentration (stability in plasma; [11]) of 4.1 ng/mL, a Bias (stability in plasma; human plasma, three freeze–thaw cycles, nominal 31.3 ng/mL) of −10.4% and a Bias (stability in plasma; [12]) of 10.6%. For the same compound, the Measured concentration (stability in plasma; [12]) was 553.1 ng/mL, the Bias (stability in plasma; [13]) was 4.0% and the Measured concentration (stability in plasma; [13]) was 4.1 ng/mL. The Bias (stability in plasma; [14]) was 13.0%, the Measured concentration (stability in plasma; [14]) was 35.4 ng/mL and the Bias (stability in plasma; [15]) was 10.0%. For the same compound, the Measured concentration (stability in plasma; [15]) was 550.7 ng/mL, the “stability of plasma samples under storage conditions” value (stability in plasma; −80 °C for 1 month, 4 °C for 2 h, three freeze–thaw cycles, 24 h in autosampler) was “stable” and the “Percentage of bound drug by ultrafiltration” value (human plasma proteins [3]; human plasma, 500 ng/mL, n = 3) was 98.8. The “concentration of free ZMC1 in ultrafiltrate or ultracentrifugation supernatant” value (human plasma proteins [3]; plasma spiked at 31.25 and 3.9 ng/mL) was “below the detection limit”, the “Percentage of bound drug by ultracentifugation” value (human plasma proteins [4]) was 97.5 and the “Percentage of bound drug by ultrafiltration” value (human serum albumin) was 98.4. The “Percentage of bound drug by ultrafiltration” value [5] was 34.9.
